ChEMBL document CHEMBL3826935, “Synthesis and Pharmacology of (Pyridin-2-yl)methanol Derivatives as Novel and Selective Transient Receptor Potential Vanilloid 3 Antagonists” (J Med Chem, 2016)

What was measured:
Rattus norvegicus [1] = assay: Antiallodynic activity in po dosed chronic constriction injury Sprague-Dawley rat model of neuropathic pain assessed as attenuation of mechanical allodynia induced by von Frey hair stimulation to the ipsilateral hind paw; type: functional, organism-based
In short: (§1)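 Rat neuropathic pain models dosed orally. Mechanical allodynia measured by von Frey stimulation of the injured ipsilateral paw, with a 15 g threshold taken as maximal possible effect and results expressed as %MPE. Vehicle 10% DMSO in PEG; n = 6 per group.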

Rattus norvegicus [2] = species: Rattus norvegicus; assay: Cardiotoxicity in rat assessed as increase in mean arterial pressure; type: toxicity, organism-based, Artery; details: in vivo
[3] = Fraction unbound in human plasma; type: ADME, cell-free
Rattus norvegicus [4] = assay: Toxicity in chronic constriction injury Sprague-Dawley rat model of neuropathic pain assessed as behavioral changes at 10 to 100 mg/kg, po; type: organism-based; details: in vivo
[5] = Half life in rat at 1 mg/kg, iv; type: ADME, organism-based; details: in vivo
In short: (§2)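 Rat pharmacokinetics: iv dose 1 mg/kg; po dose 1 or 2 mg/kg depending on compound. AUC taken over 0–8 h. Unbound parameters calculated using plasma free fraction.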

[6] = molecular target: Voltage-dependent N-type calcium channel subunit alpha-1B (Homo sapiens) (UniProt Q00975); assay: Binding affinity to Cav2.2 (unknown origin) at 10 uM
In short: (§3)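 Selectivity screen at 10 µM across CEREP and internal target panels. Readout is percent binding, with 50% as the threshold.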

Liver microsome = assay: Unbound intrinsic clearance in rat liver microsomes after 5 hrs by LC-MS/MS analysis; type: ADME
In short: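 Microsomal stability run in an automated high-throughput plate format. Intrinsic clearance corrected for nonspecific microsomal binding using measured unbound fraction (fu,mic), reported as unbound Clint in L/h/kg.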

[7] = molecular target: T1, Transient receptor potential cation channel subfamily V member 3 (Homo sapiens) (UniProt Q8NET8); assay: Antagonist activity at human TRPV3 expressed in recombinant HEK293 cells assessed as free plasma level adjusted concentration for inhibition of 2-APB induced calcium flux by FLIPR analysis; type: cell-based
T1 sequence (whole entry): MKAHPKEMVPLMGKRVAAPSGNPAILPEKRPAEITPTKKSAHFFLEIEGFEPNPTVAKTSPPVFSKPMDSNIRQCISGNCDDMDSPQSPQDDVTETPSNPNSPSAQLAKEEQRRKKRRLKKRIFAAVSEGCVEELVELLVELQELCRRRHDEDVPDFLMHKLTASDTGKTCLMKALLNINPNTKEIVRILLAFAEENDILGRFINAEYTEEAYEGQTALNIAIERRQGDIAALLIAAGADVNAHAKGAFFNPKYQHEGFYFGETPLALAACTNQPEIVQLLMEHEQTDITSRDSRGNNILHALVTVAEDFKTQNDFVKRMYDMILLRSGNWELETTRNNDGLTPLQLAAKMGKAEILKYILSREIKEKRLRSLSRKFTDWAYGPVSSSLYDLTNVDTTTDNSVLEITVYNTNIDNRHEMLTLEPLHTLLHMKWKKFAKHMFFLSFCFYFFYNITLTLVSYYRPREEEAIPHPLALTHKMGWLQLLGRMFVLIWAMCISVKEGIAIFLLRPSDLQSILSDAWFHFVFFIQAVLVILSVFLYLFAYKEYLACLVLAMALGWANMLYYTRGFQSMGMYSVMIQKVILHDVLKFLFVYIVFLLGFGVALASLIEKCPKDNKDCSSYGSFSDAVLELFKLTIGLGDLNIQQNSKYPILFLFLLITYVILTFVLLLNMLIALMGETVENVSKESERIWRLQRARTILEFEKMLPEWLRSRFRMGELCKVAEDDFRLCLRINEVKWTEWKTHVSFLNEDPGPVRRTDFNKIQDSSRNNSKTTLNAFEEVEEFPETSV
In short: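 FLIPR Kb from the 2-APB (60 µM final) Ca2+ flux assay in human TRPV3 HEK293 cells, converted to an unbound value using the measured free fraction in plasma.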

[8] = Cmax in rat at 1 mg/kg, iv or 2 mg/kg, po; type: ADME, organism-based; details: in vivo; in short: as §2
[9] = Ratio of drug level in plasma to brain in Sprague-Dawley rat; type: ADME, cell-free; details: in vivo
Rattus norvegicus [10] = assay: Toxicity in sciatic nerve ligation Sprague-Dawley rat model of neuropathic pain assessed as overt impairments at 10 to 100 mg/kg, po; type: organism-based; details: in vivo
[11] = molecular target: Sodium channel protein type 5 subunit alpha (Homo sapiens, UniProt Q14524); assay: Binding affinity to Nav1.5 (unknown origin) at 10 uM; in short: as §3
[12] = molecular target: T2, Nuclear receptor subfamily 1 group I member 2 (Homo sapiens, UniProt O75469); assay: Activation of human PXR; type: ADME; details: human
T2 sequence (O75469 whole entry): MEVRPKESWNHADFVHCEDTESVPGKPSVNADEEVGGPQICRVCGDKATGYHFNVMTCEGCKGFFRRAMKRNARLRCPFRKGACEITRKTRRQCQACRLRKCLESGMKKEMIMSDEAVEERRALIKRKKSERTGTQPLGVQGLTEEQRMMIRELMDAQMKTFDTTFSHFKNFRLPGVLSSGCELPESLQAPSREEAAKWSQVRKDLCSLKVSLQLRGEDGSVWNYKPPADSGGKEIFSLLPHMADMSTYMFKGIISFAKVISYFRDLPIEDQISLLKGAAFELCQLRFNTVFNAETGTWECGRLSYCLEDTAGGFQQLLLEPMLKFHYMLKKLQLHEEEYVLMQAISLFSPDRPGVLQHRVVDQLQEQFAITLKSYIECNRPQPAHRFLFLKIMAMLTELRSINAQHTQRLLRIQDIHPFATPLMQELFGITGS

[13] = molecular target: T1, Transient receptor potential cation channel subfamily V member 3 (Homo sapiens); assay: Binding affinity to TRPV3 (unknown origin) at 10 uM
Rattus norvegicus [14] = assay: Unbound AUC(0 to 8 hrs) in rat at 2 mg/kg, po; type: ADME, organism-based; details: in vivo; in short: as §2
[15] = molecular target: T1, Transient receptor potential cation channel subfamily V member 3 (Homo sapiens); assay: (§4) Antagonist activity at human TRPV3 expressed in recombinant HEK293 cells assessed as inhibition of 2-APB induced calcium flux by FLIPR analysis; type: cell-based
In short: (§5)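 HEK293 cells stably expressing human TRPV3 (I25V variant), plated the day before in DMEM + 10% FBS at 37 °C, 5% CO2. Calcium 4 dye loaded in Ca/Mg-free HEPES D-PBS pH 7.4 for 1–2 h at room temperature. Compound dilutions added with 3 min baseline, then 2-APB at 60 µM final; Ca2+ flux read 3 min on FLIPR. Kb from at least duplicates, averaged across independent runs.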

[16] = molecular target: T3, Transient receptor potential cation channel subfamily V member 3 (Homo sapiens, UniProt Q8NET8); assay: as §4; type: cell-based; in short: as §5
T3 sequence (Q8NET8 whole entry): T1 sequence (whole entry)

Rattus norvegicus [17] = assay: Toxicity in Sprague-Dawley rat reserpine model of central pain assessed as behavioral changes at 10 to 100 mg/kg, po; type: organism-based; details: in vivo
[18] = molecular target: Voltage-dependent L-type calcium channel subunit alpha-1C (Homo sapiens, UniProt Q13936); assay: Binding affinity to Cav1.2 (unknown origin) at 10 uM; in short: as §3
[19] = AUC(0 to 8 hrs) in rat at 2 mg/kg, po; type: ADME, organism-based; design: time < 6 hr, dose 2 mg/kg, route oral; details: in vivo; in short: as §2
[20] = […] plasma clearance in rat at 1 mg/kg, iv; type: ADME, organism-based; details: read-out: CL free (converted); in short: as §2
Rattus norvegicus [21] = assay: Antiallodynic activity in po dosed sciatic nerve ligation Sprague-Dawley rat model of neuropathic pain assessed as attenuation of mechanical allodynia induced by von Frey hair stimulation to the ipsilateral hind paw; type: functional, organism-based; in short: as §1

Voltage-dependent L-type calcium channel subunit alpha-1C, sequence (Q13936 whole entry): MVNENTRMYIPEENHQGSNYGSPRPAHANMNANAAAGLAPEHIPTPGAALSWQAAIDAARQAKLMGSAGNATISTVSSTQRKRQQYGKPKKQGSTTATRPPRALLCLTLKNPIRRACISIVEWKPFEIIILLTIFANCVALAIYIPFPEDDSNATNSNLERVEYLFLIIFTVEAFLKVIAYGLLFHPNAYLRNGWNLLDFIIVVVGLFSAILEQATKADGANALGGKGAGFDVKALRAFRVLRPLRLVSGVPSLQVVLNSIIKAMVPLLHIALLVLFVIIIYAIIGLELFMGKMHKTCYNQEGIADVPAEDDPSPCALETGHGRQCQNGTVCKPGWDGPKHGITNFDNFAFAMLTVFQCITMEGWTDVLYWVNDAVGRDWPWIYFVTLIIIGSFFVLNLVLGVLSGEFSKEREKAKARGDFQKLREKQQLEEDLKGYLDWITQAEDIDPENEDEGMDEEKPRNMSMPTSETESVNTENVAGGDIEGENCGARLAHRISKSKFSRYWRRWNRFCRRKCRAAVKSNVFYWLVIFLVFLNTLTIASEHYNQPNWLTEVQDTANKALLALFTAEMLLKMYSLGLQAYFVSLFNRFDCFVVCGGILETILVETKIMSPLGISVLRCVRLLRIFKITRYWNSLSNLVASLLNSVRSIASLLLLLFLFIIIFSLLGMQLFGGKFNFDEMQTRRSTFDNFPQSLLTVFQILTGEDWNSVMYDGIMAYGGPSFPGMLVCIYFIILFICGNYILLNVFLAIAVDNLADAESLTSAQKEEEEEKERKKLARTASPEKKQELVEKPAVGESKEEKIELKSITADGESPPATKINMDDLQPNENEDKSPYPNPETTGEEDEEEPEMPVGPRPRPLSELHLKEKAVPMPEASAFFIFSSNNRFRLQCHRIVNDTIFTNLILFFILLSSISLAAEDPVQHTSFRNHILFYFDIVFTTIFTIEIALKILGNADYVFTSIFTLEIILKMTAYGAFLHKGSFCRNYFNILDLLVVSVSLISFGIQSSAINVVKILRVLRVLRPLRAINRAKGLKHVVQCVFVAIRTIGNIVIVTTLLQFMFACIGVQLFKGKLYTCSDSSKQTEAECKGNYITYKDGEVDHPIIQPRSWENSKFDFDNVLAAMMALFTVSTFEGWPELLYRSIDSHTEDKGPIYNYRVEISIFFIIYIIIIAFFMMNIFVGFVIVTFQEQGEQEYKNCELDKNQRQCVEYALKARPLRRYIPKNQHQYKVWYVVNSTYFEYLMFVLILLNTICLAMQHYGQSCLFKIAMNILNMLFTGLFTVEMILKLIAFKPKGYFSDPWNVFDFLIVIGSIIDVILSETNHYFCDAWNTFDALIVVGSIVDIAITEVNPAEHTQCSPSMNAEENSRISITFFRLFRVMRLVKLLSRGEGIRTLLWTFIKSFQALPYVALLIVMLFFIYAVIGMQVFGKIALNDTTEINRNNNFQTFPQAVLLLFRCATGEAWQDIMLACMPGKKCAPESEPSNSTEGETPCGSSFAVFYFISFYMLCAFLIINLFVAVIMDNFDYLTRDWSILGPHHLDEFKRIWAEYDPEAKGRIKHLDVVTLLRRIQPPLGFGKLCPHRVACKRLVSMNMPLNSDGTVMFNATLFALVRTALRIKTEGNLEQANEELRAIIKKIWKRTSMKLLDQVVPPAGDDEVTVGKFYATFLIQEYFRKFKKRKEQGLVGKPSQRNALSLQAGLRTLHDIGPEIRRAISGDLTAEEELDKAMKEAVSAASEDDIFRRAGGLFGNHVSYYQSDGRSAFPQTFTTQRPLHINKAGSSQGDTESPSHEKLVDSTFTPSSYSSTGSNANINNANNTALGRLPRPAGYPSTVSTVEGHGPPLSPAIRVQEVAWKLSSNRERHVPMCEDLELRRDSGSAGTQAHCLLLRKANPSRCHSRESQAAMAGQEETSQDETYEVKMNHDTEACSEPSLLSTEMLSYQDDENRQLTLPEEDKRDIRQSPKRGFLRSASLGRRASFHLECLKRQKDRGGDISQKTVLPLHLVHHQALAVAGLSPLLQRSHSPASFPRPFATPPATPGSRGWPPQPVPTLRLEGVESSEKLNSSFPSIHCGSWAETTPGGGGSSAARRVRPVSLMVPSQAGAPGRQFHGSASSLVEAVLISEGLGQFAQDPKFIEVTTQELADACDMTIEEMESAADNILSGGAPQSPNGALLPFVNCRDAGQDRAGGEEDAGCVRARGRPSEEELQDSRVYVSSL
Sodium channel protein type 5 subunit alpha, sequence (Q14524 whole entry): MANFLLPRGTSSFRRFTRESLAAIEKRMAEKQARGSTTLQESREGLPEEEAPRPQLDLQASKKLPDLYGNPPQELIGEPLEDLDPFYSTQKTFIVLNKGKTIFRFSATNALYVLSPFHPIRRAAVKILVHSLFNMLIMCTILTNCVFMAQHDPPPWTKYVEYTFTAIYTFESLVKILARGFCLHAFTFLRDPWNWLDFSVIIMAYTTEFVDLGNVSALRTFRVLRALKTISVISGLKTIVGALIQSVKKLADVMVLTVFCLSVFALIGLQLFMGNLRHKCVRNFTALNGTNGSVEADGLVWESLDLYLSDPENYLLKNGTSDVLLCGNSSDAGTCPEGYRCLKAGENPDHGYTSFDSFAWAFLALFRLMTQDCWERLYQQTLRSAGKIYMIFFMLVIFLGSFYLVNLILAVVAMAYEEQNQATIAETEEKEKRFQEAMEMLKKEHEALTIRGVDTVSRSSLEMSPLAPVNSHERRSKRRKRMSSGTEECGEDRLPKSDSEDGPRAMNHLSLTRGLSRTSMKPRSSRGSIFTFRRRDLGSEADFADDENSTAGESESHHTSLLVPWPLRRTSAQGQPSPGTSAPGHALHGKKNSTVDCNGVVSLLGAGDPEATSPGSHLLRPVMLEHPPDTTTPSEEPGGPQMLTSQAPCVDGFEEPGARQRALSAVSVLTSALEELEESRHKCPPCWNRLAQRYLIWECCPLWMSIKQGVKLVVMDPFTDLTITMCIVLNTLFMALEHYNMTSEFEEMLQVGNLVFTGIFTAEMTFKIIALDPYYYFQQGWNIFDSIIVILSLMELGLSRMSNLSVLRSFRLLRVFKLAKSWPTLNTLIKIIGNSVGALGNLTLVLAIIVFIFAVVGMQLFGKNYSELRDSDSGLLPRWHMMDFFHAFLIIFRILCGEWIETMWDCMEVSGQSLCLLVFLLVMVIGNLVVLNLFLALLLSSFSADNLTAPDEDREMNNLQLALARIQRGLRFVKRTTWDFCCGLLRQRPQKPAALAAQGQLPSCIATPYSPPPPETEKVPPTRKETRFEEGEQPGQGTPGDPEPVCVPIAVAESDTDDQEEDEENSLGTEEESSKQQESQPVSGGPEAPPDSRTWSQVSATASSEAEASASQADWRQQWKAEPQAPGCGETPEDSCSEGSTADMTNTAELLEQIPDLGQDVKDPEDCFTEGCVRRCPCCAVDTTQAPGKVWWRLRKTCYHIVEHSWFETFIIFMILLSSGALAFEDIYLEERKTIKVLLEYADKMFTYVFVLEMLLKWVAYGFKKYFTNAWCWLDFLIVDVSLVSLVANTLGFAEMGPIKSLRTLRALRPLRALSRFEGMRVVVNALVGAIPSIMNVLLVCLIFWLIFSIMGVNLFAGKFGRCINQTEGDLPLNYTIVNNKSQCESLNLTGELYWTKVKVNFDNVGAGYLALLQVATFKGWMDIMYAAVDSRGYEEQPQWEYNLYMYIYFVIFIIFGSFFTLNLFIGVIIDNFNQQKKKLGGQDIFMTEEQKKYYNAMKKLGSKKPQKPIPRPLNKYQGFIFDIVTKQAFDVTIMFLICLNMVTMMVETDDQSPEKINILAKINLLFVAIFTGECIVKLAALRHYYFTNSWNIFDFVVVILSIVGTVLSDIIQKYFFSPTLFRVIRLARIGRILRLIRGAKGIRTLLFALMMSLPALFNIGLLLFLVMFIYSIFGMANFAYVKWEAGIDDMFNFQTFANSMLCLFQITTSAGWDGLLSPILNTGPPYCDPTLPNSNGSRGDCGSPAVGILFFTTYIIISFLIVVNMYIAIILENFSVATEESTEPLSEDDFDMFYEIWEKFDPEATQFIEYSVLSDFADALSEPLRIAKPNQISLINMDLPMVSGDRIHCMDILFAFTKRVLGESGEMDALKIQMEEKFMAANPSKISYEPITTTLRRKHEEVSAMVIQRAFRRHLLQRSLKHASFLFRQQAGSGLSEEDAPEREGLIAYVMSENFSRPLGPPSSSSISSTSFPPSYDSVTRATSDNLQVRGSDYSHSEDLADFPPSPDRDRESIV

fraction unbound [3]: 0.89 | half-life [5]: 30 min | Activity [6]: < 50% | CL free (Liver microsome): 100 mL/min/kg | Kb [7]: 620 nM | Cmax [8]: 190 ng/mL | Ratio [9]: 1 | Activity [12]: Not Active | Activity [13]: > 50% | fAUC (Rattus norvegicus [14]): 240 ng·h/mL | Kb [15]: 560 nM | IC50 [16]: 930 nM | AUC(0-t) at 6 h [19]: 380 ng·h/mL | clearance [20]: 41.7 mL/min/kg | EC50 (Rattus norvegicus [21]): 11 µmol
Compound: C[C@]1(O)C[C@](c2cc(C(F)(F)F)ccn2)([C@H](O)c2ccccn2)C1 (mixture of isomers)
Activity (Rattus norvegicus [1]): Dose-dependent effect | EC50 (Rattus norvegicus [1]): 11 µmol | Activity (Rattus norvegicus [2]): Non-toxic | Activity (Rattus norvegicus [4]): Non-toxic | Activity (Rattus norvegicus [10]): Non-toxic | Activity [11]: < 50% | Activity (Rattus norvegicus [17]): Non-toxic | Activity [18]: < 50% | Activity (Rattus norvegicus [21]): Dose-dependent effect
